Experimental data from PubChem BioAssay.
The source made the active and inactive calls.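 Rule for the calls, unless noted: active = Her2 level under about 52% in both replicate screens, with viability over 70% of control (limit read from the data); inconclusive = Her2 under the limit in one screen only, or viability under 70%; inactive = Her2 level above the set limit.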

What was measured:
[1] = reducers of endogenous Her2 protein level, primary screen, SKBR3 breast tumor cells, AlphaScreen, ATP viability (AID 461); settings: 18-24 h, measured here: SKBR3 viability, ATP luminescence, at 10 µM;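 for Her2 level: lower value means less Her2 protein in the cells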;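 for viability: percent of carrier control wells set as 100% viability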
[2] = target: Receptor tyrosine-protein kinase erbB-2 (Homo sapiens) (UniProt P04626); experiment: as above; settings: 18-24 h, at 10 µM, stronger effect = lower value
Receptor tyrosine-protein kinase erbB-2 (Homo sapiens), sequence (P04626 whole entry, looked up): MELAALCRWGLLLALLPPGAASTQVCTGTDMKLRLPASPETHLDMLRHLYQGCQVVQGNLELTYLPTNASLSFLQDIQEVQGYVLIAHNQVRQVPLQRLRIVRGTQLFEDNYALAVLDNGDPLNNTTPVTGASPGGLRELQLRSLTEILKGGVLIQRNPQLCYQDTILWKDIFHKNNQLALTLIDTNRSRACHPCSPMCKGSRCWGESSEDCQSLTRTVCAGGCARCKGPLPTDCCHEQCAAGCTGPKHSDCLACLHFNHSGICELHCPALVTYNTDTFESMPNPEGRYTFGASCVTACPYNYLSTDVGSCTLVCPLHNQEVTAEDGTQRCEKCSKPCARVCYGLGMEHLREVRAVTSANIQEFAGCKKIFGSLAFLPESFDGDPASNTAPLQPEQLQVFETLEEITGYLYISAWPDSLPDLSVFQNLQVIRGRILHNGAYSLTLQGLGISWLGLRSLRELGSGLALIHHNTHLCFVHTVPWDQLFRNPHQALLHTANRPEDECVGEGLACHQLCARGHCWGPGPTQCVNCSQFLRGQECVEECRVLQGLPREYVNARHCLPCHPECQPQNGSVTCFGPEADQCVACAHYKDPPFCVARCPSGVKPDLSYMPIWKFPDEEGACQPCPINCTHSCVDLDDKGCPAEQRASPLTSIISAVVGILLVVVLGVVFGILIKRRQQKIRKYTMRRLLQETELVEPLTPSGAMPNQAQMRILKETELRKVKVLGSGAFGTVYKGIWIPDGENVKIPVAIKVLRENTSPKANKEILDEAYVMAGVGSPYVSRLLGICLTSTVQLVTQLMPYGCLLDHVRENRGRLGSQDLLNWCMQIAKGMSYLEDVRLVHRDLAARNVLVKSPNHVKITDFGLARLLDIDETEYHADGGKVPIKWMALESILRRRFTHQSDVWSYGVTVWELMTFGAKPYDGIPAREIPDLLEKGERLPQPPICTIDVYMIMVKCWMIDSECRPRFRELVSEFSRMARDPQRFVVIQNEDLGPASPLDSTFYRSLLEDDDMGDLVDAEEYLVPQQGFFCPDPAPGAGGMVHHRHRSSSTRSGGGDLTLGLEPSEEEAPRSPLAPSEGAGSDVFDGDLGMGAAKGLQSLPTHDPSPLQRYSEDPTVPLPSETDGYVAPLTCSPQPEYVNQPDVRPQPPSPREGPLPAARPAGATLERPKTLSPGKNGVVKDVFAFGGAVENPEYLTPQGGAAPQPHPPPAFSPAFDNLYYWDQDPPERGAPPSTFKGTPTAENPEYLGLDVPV

[3] = SK-BR-3 cell growth inhibitors, pilot screen, 24 h, human (AID 572;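 active = viability at or below 10% of carrier control in both of two separate runs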;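 note: compound exposure lasted between 18 and 24 h rather than exactly 24 h; 100% = carrier-treated control wells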); settings: SK-BR-3 viability, CellTiter-Glo luminescence, at 10 µM, stronger effect = lower value
[4] = HUVEC growth inhibition – cell-based, human, primary screen (AID 575;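 active = viability at or below 30% in both replicate assays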;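 note: 100% = median of untreated cell wells with 0.1% DMSO on each plate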); settings: HUVEC proliferation, CellTiter-Glo luminescence, 72 h; at 10 µM; stronger effect = lower value
Procedure, shortened: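 Timing: 72 h treatment at 37 °C; material: HUVEC primary cells; technique: CellTiter-Glo luminescence measuring cellular ATP; controls: vehicle and MePR control wells; measure: percent of median DMSO-control luminescence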

[5] = growth inhibitors of H69AR lung tumor, primary screen, human, duplicate replicates (AID 580;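 active = viability at or under a set limit in both replicates, limit being median viability minus 3 SD, cut at about 48% in these data, passing the limit was not always enough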;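 note: 100% = mean luminescence of untreated wells and 0% = no signal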); settings: H69AR lung tumor cells viability, ATP luminescence, 72 h; at 10 µM; stronger effect = lower value
[6] = reversal of MRP1-mediated doxorubicin resistance, pilot screen, H69AR cells, doxorubicin co-treatment (AID 601;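 active = viability loss from added drug above about 55%, and viability with drug at most 40%, in both replicates, limit read from the data, passing the limit was not always enough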); settings: CellTiter-Glo, 72 h, at 10 µM; for differential viability (reversal): stronger effect = higher value
[7] = 384-well plate pilot, post-Golgi transport modulator project, inhibition of yeast transport mutant growth (AID 636; in the data active = inhibition above about 31%); settings: absorbance 615 nm, about 18 h, stronger effect = higher value
[8] = growth suppression of yeast trafficking mutant, preliminary HTS, modulators of trafficking downstream of Golgi apparatus project, 1536-format plate, OD 615 nm (AID 637; in the data active = inhibition above about 30%); settings: yeast transport mutant growth, absorbance 615 nm, 18 h; stronger effect = higher value
[9] = H69AR cells + 2 uM doxorubicin, measured here: viability with 2 uM doxorubicin, stronger effect = lower value
[10] = H69AR cells, compound alone cytotoxicity

| Structure (SMILES) | viability [1] [%] | Her2 level [2] | viability [3] | viability [4] | viability [5] | differential viability (reversal) ([6]; H69AR cells + 2 uM doxorubicin) | viability [6, 9] [%] | viability [6, 10] [%] | inhibition [7] | inhibition [8] |
| --- | --- | --- | --- | --- | --- | --- | --- | --- | --- | --- |
| O=S(=O)(c1ccc2ccccc2c1)N(CC(O)CN1CCOCC1)c1ccccc1 (stereo not given) | 87 | 75.5% (inactive) | 87% (inactive) | 83.9% (inactive) | 100% (inactive) | 19% (inactive) | 81 | 100 | -5.87% (inactive) | -1.13% (inactive) |
| CCn1cc(C2=NOC(C(=O)Nc3cc(C)nn3-c3ccccc3)C2)c(C)n1 (stereo not given) | 89.5 | 88.5% (inactive) | 89.5% (inactive) | 101% (inactive) | 101% (inactive) | 8.29% (inactive) | 93 | 101 | -1.18% (inactive) | -8.25% (inactive) |
| COCCn1nnnc1C(c1ccc(OC)cc1)N1CCN(c2ccccc2F)CC1 (stereo not given) | 100 | 101% (inactive) | 100% (inactive) | 107% (inactive) | 89.7% (inactive) | 9.91% (inactive) | 79.8 | 89.7 | -2.6% (inactive) | -2.06% (inactive) |
| CC(C)(C)NC(=O)Cn1nnnc1-c1nonc1N | 93 | 94.5% (inactive) | 93% (inactive) | 109% (inactive) | 105% (inactive) | 13.3% (inactive) | 91.3 | 105 | -6.53% (inactive) | 5.25% (inactive) |
| Cc1ccc2cc(C#N)c(NCCCNC(=O)C3CCCO3)nc2c1 (stereo not given) | 106 | 73% (inactive) | 106% (inactive) | 104% (inactive) | 99% (inactive) | 12.6% (inactive) | 86.4 | 99 | -6.71% (inactive) | 6.19% (inactive) |
| Cc1sc2nc(CN3CCN(S(=O)(=O)c4cccc5nonc45)CC3)[nH]c(=O)c2c1C | 102 | 93.5% (inactive) | 102% (inactive) | 66.4% (inactive) | 87.9% (inactive) | 9.52% (inactive) | 78.4 | 87.9 | -6.05% (inactive) | 0.5% (inactive) |
| COc1ccc(CCNC(=O)CSc2nncn2N)cc1OC | 93.5 | 80.5% (inactive) | 93.5% (inactive) | 109% (inactive) | 96.4% (inactive) | 8% (inactive) | 88.4 | 96.4 | -2.11% (inactive) | -3.5% (inactive) |
| CC1(C)Cc2nc3oc4c(N(CCO)Cc5ccccc5)ncnc4c3cc2CO1 | 95.5 | 86.5% (inactive) | 95.5% (inactive) | 92.5% (inactive) | 86.2% (inactive) | 4.17% (inactive) | 82.1 | 86.2 | -1.76% (inactive) | -4.33% (inactive) |
| CCn1cc(C(=O)O)c(=O)c2cc(F)c(N3CCN(C(=O)Nc4ccccc4)CC3)cc21 | 108 | 92% (inactive) | 108% (inactive) | 111% (inactive) | 79.5% (inactive) | -1.55% (inactive) | 81.1 | 79.5 | -3.87% (inactive) | 0% (inactive) |
| CC(C)(C)OC(=O)N1CCC(C(=O)N[C@H](Cc2ccccc2)C(=O)O)CC1 | 101 | 93.5% (inactive) | 101% (inactive) | 108% (inactive) | 98.2% (inactive) | 3.02% (inactive) | 95.1 | 98.2 | -10.4% (inactive) | 3.5% (inactive) |
| COc1ccc(S(=O)(=O)Nc2ccc(F)c(F)c2)cc1Cl | 74 | 82.5% (inactive) | 74% (inactive) | 90.4% (inactive) | 90.2% (inactive) | -2.64% (inactive) | 92.8 | 90.2 | -4.59% (inactive) | 4.26% (inactive) |
| O=C(Nc1ccc2c(c1)nc1n2CCSC1)c1ccccc1 | 97 | 114% (inactive) | 97% (inactive) | 108% (inactive) | 92.7% (inactive) | 15.9% (inactive) | 76.8 | 92.7 | -0.26% (inactive) | -6% (inactive) |
| O=C(/C=N/O)Nc1cccnc1 | 110 | 90% (inactive) | 110% (inactive) | 91.3% (inactive) | 83.2% (inactive) | -6.35% (inactive) | 89.6 | 83.2 | -1.84% (inactive) | 3.71% (inactive) |
| CCc1nnc(NC(=O)c2cc3c(s2)CCCCC3)s1 | 92.5 | 108% (inactive) | 92.5% (inactive) | 90.5% (inactive) | 76.1% (inactive) | -2.58% (inactive) | 78.7 | 76.1 | -1.17% (inactive) | -3.44% (inactive) |
| CCC(=O)N1CCc2cc(S(=O)(=O)CCC(=O)Nc3ccc(F)c(F)c3)ccc21 | 104 | 160% (inactive) | 104% (inactive) | 97.3% (inactive) | 92.3% (inactive) | 10.2% (inactive) | 82.1 | 92.3 | 0.13% (inactive) | -6% (inactive) |
| CCCCC(=O)Nc1nn(CCC)c2nc3ccccc3cc12 | 94 | 92% (inactive) | 94% (inactive) | 92.5% (inactive) | 96.1% (inactive) | -5.81% (inactive) | 102 | 96.1 | -1.97% (inactive) | 6.23% (inactive) |

| Structure (SMILES) | viability [1] [%] | Her2 level [2] | viability [3] | viability [4] | viability [5] | differential viability (reversal) ([6]; H69AR cells + 2 uM doxorubicin) | viability [6, 9] [%] | viability [6, 10] [%] | inhibition [7] | inhibition [8] |
| --- | --- | --- | --- | --- | --- | --- | --- | --- | --- | --- |
| COCCOC(=O)c1c(C)nc(SCC(=O)Nc2ccc(OC)cc2)c(C#N)c1-c1ccco1 | 108 | 87.5% (inactive) | 108% (inactive) | 73.9% (inactive) | 91% (inactive) | 14.7% (inactive) | 76.3 | 91 | -2.63% (inactive) | -5.97% (inactive) |
| CCOC(=O)c1[nH]c2ccc(OC)cc2c1NC(=O)CCN1CCC(C)CC1 | 101 | 94.5% (inactive) | 101% (inactive) | 94.1% (inactive) | 96.8% (inactive) | -0.37% (inactive) | 97.2 | 96.8 | -3.12% (inactive) | -8.73% (inactive) |
| O=C(O)c1c[nH]c2ccc(S(=O)(=O)N3CCN(c4ccc(F)cc4)CC3)cc2c1=O | 93.5 | 124% (inactive) | 93.5% (inactive) | 91.6% (inactive) | 93.7% (inactive) | 10.9% (inactive) | 82.8 | 93.7 | 0.53% (inactive) | -6.45% (inactive) |
| CC(O)c1n(C)c(Cl)c[n+]1C (stereo not given) | 114 | 95% (inactive) | 114% (inactive) | 109% (inactive) | 103% (inactive) | -3.03% (inactive) | 106 | 103 | -0.66% (inactive) | 6.39% (inactive) |
| CC1=C(C#N)C(=O)NC(C)(C)C1 | 114 | 102% (inactive) | 114% (inactive) | 91.8% (inactive) | 89.3% (inactive) | 3.02% (inactive) | 86.3 | 89.3 | -6% (inactive) | 1.8% (inactive) |
| O=c1c2c(nc3nc(COc4ccccc4)[nH]n13)CCC2 | 103 | 103% (inactive) | 103% (inactive) | 99.5% (inactive) | 101% (inactive) | 10.9% (inactive) | 90.2 | 101 | -4.8% (inactive) | 3.23% (inactive) |
| Cc1cc(C)nc(NC(=O)c2ccc(OC(C)C)cc2)n1 | 102 | 90% (inactive) | 102% (inactive) | 95.8% (inactive) | 104% (inactive) | 14.3% (inactive) | 90.2 | 104 | -6.03% (inactive) | -4.13% (inactive) |
| Cc1cc(C)cc(NC(=O)C2CCCN(c3nccc(C)n3)C2)c1 (stereo not given) | 85 | 101% (inactive) | 85% (inactive) | 84% (inactive) | 104% (inactive) | 12.9% (inactive) | 91.1 | 104 | 0.91% (inactive) | -5.25% (inactive) |
| CCOc1ccc(-c2nc(C#N)c(N3CCCCCC3)o2)cc1 | 138 | 82% (inactive) | 138% (inactive) | 79.5% (inactive) | 94.7% (inactive) | -0.54% (inactive) | 95.2 | 94.7 | 0.64% (inactive) | -0.17% (inactive) |
| COc1ccc2cc(CN(Cc3ccco3)C(c3nnnn3C3CCCCC3)C(C)C)c(=O)[nH]c2c1 (stereo not given) | 100 | 83% (inactive) | 100% (inactive) | 47.1% (inactive) | 33.1% (active) | 7.31% (inactive) | 25.8 | 33.1 | -0.54% (inactive) | -4.59% (inactive) |
| O=S(=O)(c1ccc(S(=O)(=O)N2CCN3CCCC3C2)cc1)N1CCCC1 (stereo not given) | 80.5 | 90.5% (inactive) | 80.5% (inactive) | 104% (inactive) | 98.9% (inactive) | 16.1% (inactive) | 82.8 | 98.9 | -0.77% (inactive) | 0.17% (inactive) |
| c1ccc(Cn2nnc3c(N4CCC5(CC4)OCCO5)ncnc32)cc1 | 105 | 92.5% (inactive) | 105% (inactive) | 103% (inactive) | 90.7% (inactive) | -8.68% (inactive) | 99.3 | 90.7 | -1.05% (inactive) | 4.03% (inactive) |
| O=C(NCC(c1cccnc1)N1CCOCC1)c1ccco1 (stereo not given) | 97 | 71% (inactive) | 97% (inactive) | 106% (inactive) | 98.9% (inactive) | 8.38% (inactive) | 90.6 | 98.9 | -4.87% (inactive) | 1.17% (inactive) |
| Cc1cc(C)cc(NC(=O)N2CCC(c3nc4ccccc4o3)CC2)c1 | 90.5 | 99% (inactive) | 90.5% (inactive) | 88.9% (inactive) | 94.9% (inactive) | 1.69% (inactive) | 93.2 | 94.9 | -4.8% (inactive) | 1.8% (inactive) |
| Cc1cc(Nc2ccc(C(=O)O)cc2)n2nc(C)nc2n1 | 101 | 96.5% (inactive) | 101% (inactive) | 90.5% (inactive) | 109% (inactive) | 9.93% (inactive) | 99.2 | 109 | -4.67% (inactive) | 4.92% (inactive) |
| CC(C)CCNC(=O)C1CCN(C(=O)N(C)C)CC1 | 104 | 125% (inactive) | 104% (inactive) | 108% (inactive) | 98.8% (inactive) | 5% (inactive) | 93.8 | 98.8 | -1.41% (inactive) | -1.33% (inactive) |
